Here are results for 5 molecules from ChEMBL document CHEMBL1130095, “Synthesis of analogs of 2-methoxyestradiol with enhanced inhibitory effects on tubulin polymerization and cancer cell growth” (J Med Chem, 1997).

Assay [1] relates to DU-145. The assay can be described thus: In vitro cytotoxicity value is the concentration corresponding to 50% growth inhibition against DU-145 (prostate) cell line. The class given is functional. Conditions: Homo sapiens.
The test system of assay [2] is HOP-62. The assay can be described thus: In vitro cytotoxicity value is the concentration corresponding to 50% growth inhibition against HOP-62(non small cell lung) cell line. The class given is functional. To be noted: Homo sapiens.
Assay [3] concerns HCT-116. The assay can be described thus: In vitro cytotoxicity value is the concentration of the compound corresponding to 50% growth inhibition against HCT116 (colon) cell line. Conditions: Homo sapiens. The class given is functional.
Assay [4] concerns Panel (Carcinoma cell lines). The assay can be described thus: Mean graph midpoint for growth inhibition of all human cancer cell lines. The class given is functional.
In assay [5] the test system is MDA-MB-435. Briefly: In vitro cytotoxicity value is the concentration corresponding to 50% growth inhibition against MDA-MB-435 (breast) cell line. The class given is functional. Conditions: Homo sapiens.
The subject of assay [6] is OVCAR-3. Briefly: In vitro cytotoxicity value is the concentration corresponding to 50% growth inhibition against OVCAR-3 (ovarian) cell line. The class given is functional. Conditions: Homo sapiens.
In assay [7] the test system is SF-539. Briefly: In vitro cytotoxicity value is the concentration corresponding to 50% growth inhibition against […] (central nervous system) cell line. To be noted: Homo sapiens. Format: functional.
Assay [8] relates to SN12C. The assay can be described thus: In vitro cytotoxicity value is the concentration corresponding to 50% growth inhibition against SN12C (renal) cell line. The class given is functional. Conditions: Homo sapiens.
Assay [9] addresses T1, Tubulin (Bos taurus, UniProt Q6B856+Q862L2+Q862F3). The assay can be described thus: The compound was evaluated for inhibition of tubulin polymerization, which is purified from bovine brain. Format: functional. An outline of the steps: (§1)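 Electrophoretically homogeneous bovine brain tubulin at 1.2 mg/mL (12 µM), preincubated at 26 °C with varying compound concentrations, then chilled on ice before GTP was added. Assembly was followed at 26 °C by turbidity at 350 nm, and the extent was read at 20 min. IC50 was derived graphically from at least two independent assays.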

Another assay deals with Tubulin (Bos taurus) (UniProt Q6B856+Q862L2+Q862F3). The assay can be described thus: The compound was evaluated for inhibition of colchicine binding to tubulin. To be noted: concentration not given here. Format: protein assay. Put shortly: (§2)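 Mixtures held 1.0 µM bovine brain tubulin (0.1 mg/mL), 5.0 µM [³H]colchicine and 50 µM inhibitor, incubated 10 min at 37 °C. Bound-colchicine inhibition is given as percent, from triplicate samples in each experiment.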

The test system of assay [10] is UACC-62. The assay can be described thus: In vitro cytotoxicity value is the concentration corresponding to 50% growth inhibition against UACC-62(melanoma) cell line. The class given is functional. To be noted: Homo sapiens.
Assay [11] has as its system DU-145. The assay can be described thus: The In vitro cytotoxicity value corresponding to 50% growth inhibition against DU-145 (prostate) cell line. The class given is functional. To be noted: Homo sapiens.
For assay [12], the target named is Estrogen receptor (Rattus norvegicus) (UniProt P06211+Q62986). The assay can be described thus: Relative binding affinity for estrogen receptor using a tritium labeled estrogen as the tracer and immature rat uterine cytosol. The class given is protein assay. To be noted: Uterus. An outline of the steps:
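Competitive radiometric binding with a tritiated estrogen tracer and immature rat uterine cytosol as receptor source, incubated at 0 °C for 18 or 20 h. […] Coefficient of variation between replicate experiments is typically below 30%.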

Assay [13] concerns HCT-116. The assay can be described thus: In vitro cytotoxicity value corresponding to 50% growth inhibition against HCT116 (colon) cell line. Format: functional. Conditions: Homo sapiens.
Assay [14] deals with HOP-62. Briefly: In vitro cytotoxicity value corresponding to 50% growth inhibition against HOP-62(non small cell lung) cell line. The class given is functional. To be noted: Homo sapiens.
Assay [15] concerns MDA-MB-435. The assay can be described thus: In vitro cytotoxicity value corresponding to 50% growth inhibition against MDA-MB-435 (breast) cell line. Conditions: Homo sapiens. The class given is functional.
Assay [16] deals with OVCAR-3. Briefly: In vitro cytotoxicity value corresponding to 50% growth inhibition against OVCAR-3 (ovarian) cell line. To be noted: Homo sapiens. The class given is functional.
Assay [17] concerns SF-539. The assay can be described thus: The In vitro cytotoxicity corresponding to 50% growth inhibition against […] (central nervous system) cell line. Format: functional. To be noted: Homo sapiens.
The test system of assay [18] is SN12C. The assay can be described thus: In vitro cytotoxicity value corresponding to 50% growth inhibition against SN12C (renal) cell line. Conditions: Homo sapiens. Format: functional.
The test system of assay [19] is UACC-62. Briefly: In vitro cytotoxicity value corresponding to 50% growth inhibition against UACC-62(melanoma) cell line. Conditions: Homo sapiens. Format: functional.
The subject of assay [20] is HCT-116. The assay can be described thus: The In vitro cytotoxicity value is the concentration of the compound corresponding to 50% growth inhibition againstHCT-116 (colon) cell line. Format: functional. Conditions: Homo sapiens.
Assay [21] addresses T1, Tubulin. The assay can be described thus: Evaluated for inhibition of tubulin polymerization. The class given is functional. Put shortly: as §1
Assay [22] concerns HOP-62. Briefly: The In vitro cytotoxicity value is the concentration corresponding to 50% growth inhibition against HOP-62 (non small cell lung) cell line. Conditions: Homo sapiens. Format: functional.
Assay [23] deals with Tubulin beta chain (Bos taurus) (UniProt Q6B856). Briefly: Evaluated for % inhibition of colchicine binding to tubulin. To be noted: concentration not given here. Set-up: concentration or dose not given beside the values. An outline of the steps: as §2
Sequence of Tubulin beta chain (Bos taurus) (Q6B856 whole entry): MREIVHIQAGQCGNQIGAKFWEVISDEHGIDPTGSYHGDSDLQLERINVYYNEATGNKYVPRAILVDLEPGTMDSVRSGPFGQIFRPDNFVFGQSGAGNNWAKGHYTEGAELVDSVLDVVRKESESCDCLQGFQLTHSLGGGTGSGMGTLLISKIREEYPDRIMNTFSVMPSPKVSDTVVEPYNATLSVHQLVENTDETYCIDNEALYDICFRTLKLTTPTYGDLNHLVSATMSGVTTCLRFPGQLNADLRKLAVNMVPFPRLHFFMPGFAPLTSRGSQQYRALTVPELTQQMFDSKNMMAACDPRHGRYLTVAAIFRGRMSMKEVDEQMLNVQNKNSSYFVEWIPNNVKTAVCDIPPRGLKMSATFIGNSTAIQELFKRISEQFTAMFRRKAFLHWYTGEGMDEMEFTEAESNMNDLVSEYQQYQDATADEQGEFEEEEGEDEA

With `C[C@]12CC[C@@H]3c4cc(OCC(F)(F)F)c(O)cc4C(=O)C[C@H]3[C@@H]1CC[C@@H]2O`, the GI50 in the assay with DU-145 [1] worked out at 15 µM; in the assay on HOP-62 [2], 8.7 µM; with HCT-116 [3], 3.7 µM; in assay [4], 9.8 µM; in the assay with MDA-MB-435 [5] it was 27 µM; in the assay with OVCAR-3 [6], 3.5 µM. Besides, the GI50 was determined as 5.1 µM in the assay with SF-539 [7], 24 µM in the assay on SN12C [8] and 3.3 µM in the assay on UACC-62 [10]. This molecule also came in with a half-inhibitory concentration (IC50) against Tubulin [9] of 24 µM. On Tubulin (Bos taurus), this molecule came in with an inhibition of 1.7%.
As for `C[C@]12CC[C@@H]3c4cc(OCC(F)(F)F)c(O)cc4/C(=N\O)C[C@H]3[C@@H]1CC[C@@H]2O`, the GI50 in the assay with DU-145 [11] came to 0.049 µM; with HCT-116 [13] it was 0.031 µM; in the assay with HOP-62 [14] it was 0.017 µM; in assay [4], 0.066 µM; in the assay with MDA-MB-435 [15] it was 0.01 µM; with OVCAR-3 [16], 0.016 µM. Besides, the GI50 with SF-539 [17] is 0.021 µM; with SN12C [18], 0.045 µM; with UACC-62 [19], 0.015 µM. In assay [12], the relative binding affinity (RBA) is 0.007. This molecule also registered an IC50 against Tubulin [9] of 2.3 µM. For the same molecule, on Tubulin (Bos taurus), the inhibition came to 28%.
For the molecule `C[C@]12CC[C@@H]3c4cc(Br)c(O)c(Br)c4CC[C@H]3[C@@H]1CC[C@@H]2O`, the GI50 with DU-145 [11] stood at 40 µM; with HCT-116 [20], 20 µM; in assay [4], 25 µM; in the assay on MDA-MB-435 [15], 27 µM; with OVCAR-3 [16] it was 17 µM; in the assay with SF-539 [17] it was 21 µM. Further, the GI50 in the assay with SN12C [18] came to 28 µM; in the assay with UACC-62 [19] it was 17 µM. In addition, at Tubulin [21], the IC50 was greater than 40 µM.
As to `COc1cc2c(cc1O)CC[C@@H]1[C@@H]2CC[C@]2(C)[C@@H](O)CC[C@@H]12` [2-METHOXYESTRADIOL], the GI50 amounted to 1.8 µM with DU-145 [11]; 0.47 µM in the assay with HCT-116 [20]; 0.7 µM with HOP-62 [22]; 1.3 µM in [4]; 0.08 µM in the assay with MDA-MB-435 [15]; 0.21 µM with OVCAR-3 [16]. In addition, the GI50 in the assay on SF-539 [17] came to 0.32 µM; in the assay on SN12C [18], 0.95 µM; with UACC-62 [19], 0.36 µM. This molecule also yielded a relative binding affinity (RBA) in [12] of 0.245. The molecule further had an IC50 against Tubulin [21] of 3.1 µM. In assay [23], the inhibition turned out to be 19%.
Turning to `Cc1cc2cc3c(cc2o1)CC[C@@H]1[C@@H]3CC[C@]2(C)[C@@H](O)CC[C@@H]12`, the GI50 with DU-145 [11] came out at 17 µM; in the assay with HCT-116 [13] it was 0.51 µM; in the assay with HOP-62 [22] it was 19 µM; in [4] it was 14 µM; in the assay on MDA-MB-435 [15] it was 23 µM; with OVCAR-3 [16] it was 18 µM. For the same molecule, the GI50 in the assay on SF-539 [17] came to 14 µM; in the assay with SN12C [18], 16 µM; in the assay with UACC-62 [19], 16 µM. Also, at Tubulin [21], the concentration for half-maximal inhibition (IC50) is greater than 40 µM.

The GI50 is the concentration that inhibits growth by half. By IC50 is commonly meant the concentration that inhibits the measured activity by half. In general, inhibition refers to how much of the control response was suppressed.
